In brackets after ≈: the same amount, converted by molar mass.
Experiments:
[1] = tested on: cotton pellet induced granuloma; test: Cotton pellets induced granuloma assay; type: in vivo; settings: rat, 100 mg kg^−1 p.o. for 8 d, mean ± SEM
Method in brief: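 Two sterile 10 mg cotton pellets implanted ventrally in rats, six per group. […] On day 9 rats were killed under excess ether. Pellets were freed of tissue and weighed wet, then dried at 55 °C for 6 h or to constant weight. Granuloma equals dry weight minus cotton weight. Mean ± SEM.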

[2] = tested on: carrageenan-induced paw edema; test: Carrageenan induced hind paw edema assay; type: in vivo; settings: rat, 100 mg kg^−1 p.o., mean ± SEM
Method in brief: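 Rats, six per group, acclimatized one week (25 ± 2 °C, 12 h light/dark, standard pellets, water ad libitum). […] Paw volume measured by plethysmometer displacement to the lateral malleolus at 1, 3 and 6 h. Mean ± SEM.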

RAW 264.7 cells [3] = test: MTT assay, LPS-induced inflammation in RAW 264.7; type: cell-based, murine; settings: RAW 264.7, pre-treatment 100 μM and 200 μM, then LPS; Fig. 4
Method in brief: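 Mouse RAW 264.7 macrophages kept in high-glucose DMEM with 10% heat-inactivated FBS and 1% penicillin–streptomycin at 37 °C, 5% CO2. Cells seeded at 5 × 10^5 cells per mL, pretreated 1 h with test compound (100 or 200 μM), then stimulated with […] for 24 h. Medium replaced; 0.5 mg mL−1 MTT for 3 h; formazan dissolved in DMSO; OD read at 540 nm. Percent inflammation derived by subtracting percent viability relative to control.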

Rhizopus arrhizus = test: In vitro antifungal MIC, poison plate technique; type: cell-based
COX-2 = target: T1, COX-2 (Ovis aries, UniProt P79208); test: Colorimetric COX; type: biochemical, ovine; settings: read-out: % inhibition of COX, COX-2
T1 sequence (P79208 17-603): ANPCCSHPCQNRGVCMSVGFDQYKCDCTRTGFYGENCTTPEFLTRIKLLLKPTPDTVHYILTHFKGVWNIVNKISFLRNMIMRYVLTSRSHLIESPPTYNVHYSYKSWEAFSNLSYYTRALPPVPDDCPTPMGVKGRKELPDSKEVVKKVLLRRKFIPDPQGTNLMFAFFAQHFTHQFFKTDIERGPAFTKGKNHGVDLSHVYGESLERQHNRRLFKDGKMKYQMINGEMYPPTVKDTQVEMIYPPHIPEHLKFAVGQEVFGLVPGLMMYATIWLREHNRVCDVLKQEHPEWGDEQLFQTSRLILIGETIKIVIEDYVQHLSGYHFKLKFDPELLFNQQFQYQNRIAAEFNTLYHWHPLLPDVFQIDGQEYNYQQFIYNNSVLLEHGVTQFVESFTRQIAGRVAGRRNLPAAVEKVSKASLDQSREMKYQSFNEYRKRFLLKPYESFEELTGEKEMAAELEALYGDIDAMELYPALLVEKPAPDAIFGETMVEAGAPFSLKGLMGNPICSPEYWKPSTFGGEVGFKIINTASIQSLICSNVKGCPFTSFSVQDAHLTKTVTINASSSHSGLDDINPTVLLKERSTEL

Escherichia coli = test: In vitro antibacterial MIC determination; type: cell-based
Method in brief: (§1)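 Bacteria grown on nutrient agar, subcultured to log phase in nutrient broth, then diluted in sterile saline to about 10^5–10^6 CFU mL−1. Test compounds diluted in acetone, DMSO or diethyl ether (ether preferred). Saturated disks placed on spread-plated inoculum and incubated at 37 °C for 24 h. MIC determined across different compound concentrations, with streptomycin as standard.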

COX-1 = target: T2, COX-1 (Ovis aries, UniProt P05979); test: Colorimetric COX; type: biochemical, ovine; settings: read-out: % inhibition of COX, COX-1
T2 sequence (P05979 25-600): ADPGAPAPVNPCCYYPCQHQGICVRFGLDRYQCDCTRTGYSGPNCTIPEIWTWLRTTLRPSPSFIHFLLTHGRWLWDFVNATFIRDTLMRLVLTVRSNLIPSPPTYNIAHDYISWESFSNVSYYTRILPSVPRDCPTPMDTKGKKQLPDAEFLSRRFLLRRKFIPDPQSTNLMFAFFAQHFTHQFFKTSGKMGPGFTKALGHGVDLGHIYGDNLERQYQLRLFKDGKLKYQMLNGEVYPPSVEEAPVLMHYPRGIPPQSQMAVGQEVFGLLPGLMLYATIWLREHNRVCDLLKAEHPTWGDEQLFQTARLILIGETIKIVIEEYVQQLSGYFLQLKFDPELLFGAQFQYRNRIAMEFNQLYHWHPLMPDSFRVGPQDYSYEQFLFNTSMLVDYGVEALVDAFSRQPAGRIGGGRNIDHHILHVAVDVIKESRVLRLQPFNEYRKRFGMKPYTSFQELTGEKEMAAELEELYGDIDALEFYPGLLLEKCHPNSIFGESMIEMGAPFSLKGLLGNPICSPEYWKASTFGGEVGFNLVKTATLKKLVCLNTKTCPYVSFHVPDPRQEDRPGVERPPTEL

Aspergillus flavus = test: In vitro antifungal MIC, poison plate technique; type: cell-based
Aspergillus niger = test: In vitro antifungal MIC, poison plate technique; type: cell-based
Staphylococcus aureus = test: In vitro antibacterial MIC determination; type: cell-based
Method in brief: as §1

RAW 264.7 cells [4] = test: Nitrite; type: cell-based, murine; settings: RAW 264.7, 100 μM and 200 μM pre-treatment; Fig. 5
Method in brief: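 RAW 264.7 cells (1 × 10^6) seeded in flasks and left to adhere overnight. Pretreated 1 h with test compound (100 or 200 μM), then 100 μM LPS for 24 h at 37 °C, 5% CO2. Supernatant mixed with an equal volume of Griess reagent (0.1% naphthylethylenediamine and 1% sulfanilamide, 1:1, in 5% phosphoric acid) for 10 min in the dark at room temperature; A540 read. Nitrite quantified from a NaNO2 standard curve (0.1–6.25 μM), expressed as μmol NO2−/mg protein. Triplicates.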

Pseudomonas aeruginosa = test: In vitro antibacterial MIC determination; type: cell-based
Method in brief: as §1

Bacillus subtillis = test: In vitro antibacterial MIC determination; type: cell-based
Method in brief: as §1

Compound | Weight, Dry (cotton pellet) [1] | Weight, Wet (cotton pellet) [1] | Paw volume ([2]; 1 h after carrageenan) | Paw volume ([2]; 3 h after carrageenan) | Paw volume ([2]; 6 h after carrageenan) | anti-inflammatory activity against LPS induced cell death / inflammation (MTT) (RAW 264.7 cells [3]) | MIC (Rhizopus arrhizus) | inhibition at 100 µM (COX-2) | inhibition at 200 µM (COX-2) | MIC (Escherichia coli) | inhibition at 100 µM (COX-1) | inhibition at 200 µM (COX-1) | MIC (Aspergillus flavus) | MIC (Aspergillus niger) | MIC (Staphylococcus aureus) | inhibition of LPS-induced NO production (RAW 264.7 cells [4]) | MIC (Pseudomonas aeruginosa) | MIC (Bacillus subtillis)
Cc1ccc(-c2cc(C(F)(F)F)nn2-c2ccc(S(N)(=O)=O)cc2)cc1 [Celecoxib, reference compound] | 78.80 ± 3.24 mg | 150.14 ± 3.46 mg | 0.80 ± 0.50 mL | 0.98 ± 0.92 mL | 1.58 ± 0.22 mL | – | – | – | – | – | – | – | – | – | – | – | – | –
COC(=O)NC[C@@H](O)[C@@H]1CCc2cc(F)ccc2O1 [Compound 9a, Methyl ((R)-2-((S)-6-fluorochroman-2-yl)-2-hydroxyethyl)carbamate] | – | – | 0.72 ± 0.72 mL | 1.06 ± 0.52 mL | 1.56 ± 0.33 mL | strong anti-inflammatory activity | 14.2 ± 0.69 µg/mL (≈ 52.7 µM) | 18.1 ± 0.88% | 52.42 ± 0.21% | 21.7 ± 1.06 µg/mL (≈ 80.6 µM) | 50.66 ± 0.33% | 75.33 ± 0.14% | 12.7 ± 0.8 µg/mL (≈ 47 µM) | 11.2 ± 1.08 µg/mL (≈ 41.6 µM) | 16.6 ± 0.35 µg/mL (≈ 61.5 µM) | strong inhibition | 19.5 ± 1.25 µg/mL (≈ 72.3 µM) | 20.5 ± 0.76 µg/mL (≈ 76.1 µM)
[H]/N=C(/N)N[C@H]1[C@H](O)[C@@H](O)[C@H](O[C@@H]2O[C@@H](C)[C@](O)(C=O)[C@H]2O[C@@H]2O[C@@H](CO)[C@H](O)[C@@H](O)[C@@H]2NC)[C@@H](N/C(N)=N\[H])[C@@H]1O [Streptomycin, reference compound] | – | – | – | – | – | – | – | – | – | 26.4 ± 1.12 µg/mL (≈ 45.4 µM) | – | – | – | – | 18.6 ± 1.07 µg/mL (≈ 32.1 µM) | – | 28.2 ± 0.8 µg/mL (≈ 48.5 µM) | 25.4 ± 0.48 µg/mL (≈ 43.7 µM)
O=S(=O)(NC[C@@H](O)[C@@H]1CCc2cc(F)ccc2O1)c1ccc(F)cc1 [Compound 8a, N-((R)-2-((S)-6-Fluorochroman-2-yl)-2-hydroxyethyl)-4-fluorobenzenesulfonamide] | – | – | – | – | – | – | 22.8 ± 0.54 µg/mL (≈ 61.7 µM) | 23.5 ± 0.55% | 38.64 ± 0.33% | 30.1 ± 0.72 µg/mL (≈ 81.6 µM) | 37.3 ± 0.32% | 45.5 ± 0.77% | 23.1 ± 0.25 µg/mL (≈ 62.4 µM) | 22.3 ± 0.27 µg/mL (≈ 60.4 µM) | 21.9 ± 0.33 µg/mL (≈ 59.2 µM) | – | 31.9 ± 1.04 µg/mL (≈ 86.3 µM) | 31.6 ± 1.03 µg/mL (≈ 85.5 µM)
CC(C)COC(=O)NC[C@@H](O)[C@@H]1CCc2cc(F)ccc2O1 [Compound 9c, Isobutyl ((R)-2-((S)-6-fluorochroman-2-yl)-2-hydroxyethyl)carbamate] | – | – | – | – | – | – | 25.6 ± 0.48 µg/mL (≈ 82.1 µM) | 24.3 ± 0.2% | 41.66 ± 0.23% | 22.7 ± 0.26 µg/mL (≈ 73 µM) | 39.6 ± 0.08% | 51.64 ± 0.32% | 19.8 ± 0.37 µg/mL (≈ 63.6 µM) | 19.3 ± 0.47 µg/mL (≈ 62.1 µM) | 19 ± 1.08 µg/mL (≈ 61.2 µM) | – | 28.8 ± 0.6 µg/mL (≈ 92.5 µM) | 26.1 ± 0.3 µg/mL (≈ 83.8 µM)
O=[N+]([O-])c1cc(S(=O)(=O)NC[C@@H](O)[C@@H]2CCc3cc(F)ccc3O2)ccc1Cl [Compound 8d, 4-Chloro-N-((R)-2-((S)-6-Fluorochroman-2-yl)-2-hydroxyethyl)-3-nitrobenzenesulfonamide] | – | – | 0.78 ± 0.88 mL | 1.08 ± 0.40 mL | 1.50 ± 0.64 mL | strong anti-inflammatory activity | 18.6 ± 0.65 µg/mL (≈ 43.3 µM) | 39.3 ± 0.77% | 63.88 ± 0.46% | 24.2 ± 0.72 µg/mL (≈ 56.1 µM) | 53.88 ± 0.3% | 69.64 ± 0.18% | 17 ± 0.7 µg/mL (≈ 39.6 µM) | 15.3 ± 0.15 µg/mL (≈ 35.5 µM) | 17.4 ± 0.4 µg/mL (≈ 40.5 µM) | strong inhibition | 27.4 ± 0.65 µg/mL (≈ 63.6 µM) | 18.3 ± 0.21 µg/mL (≈ 42.5 µM)
O=C(NC[C@@H](O)[C@@H]1CCc2cc(F)ccc2O1)OCC(Cl)(Cl)Cl [Compound 9b, 2,2,2-Trichloroethyl ((R)-2-((S)-6-fluorochroman-2-yl)-2-hydroxyethyl)carbamate] | – | – | 0.76 ± 0.48 mL | 0.88 ± 0.16 mL | 1.50 ± 0.25 mL | – | 19.2 ± 0.48 µg/mL (≈ 49.8 µM) | 37.7 ± 0.35% | 63.6 ± 0.32% | 21.1 ± 0.45 µg/mL (≈ 54.7 µM) | 43.1 ± 0.8% | 69.02 ± 0.5% | 23.8 ± 0.67 µg/mL (≈ 61.6 µM) | 24.7 ± 0.7 µg/mL (≈ 63.9 µM) | 20.32 ± 0.06 µg/mL (≈ 52.6 µM) | – | 30.36 ± 0.22 µg/mL (≈ 78.5 µM) | 26 ± 0.42 µg/mL (≈ 67.2 µM)
CCOC(=O)NC[C@@H](O)[C@@H]1CCc2cc(F)ccc2O1 [Compound 9d, Ethyl((R)-2-((S)-6-fluorochroman-2-yl)-2-hydroxyethyl)carbamate] | – | – | – | – | – | – | 31.3 ± 0.45 µg/mL (≈ 110 µM) | 29.7 ± 0.75% | 38.59 ± 0.29% | 27.2 ± 0.92 µg/mL (≈ 96.1 µM) | 41.4 ± 0.62% | 52.16 ± 0.3% | 25.2 ± 0.66 µg/mL (≈ 89 µM) | 28.46 ± 0.14 µg/mL (≈ 100 µM) | 18.1 ± 0.8 µg/mL (≈ 63.8 µM) | – | 31.7 ± 0.88 µg/mL (≈ 112 µM) | 27.7 ± 0.44 µg/mL (≈ 97.6 µM)

— paper PMC8694313 (RSC Advances, 2021)
